Laboratory results taken from ChEMBL document CHEMBL4411266, “Triterpenoid Hydroxamates as HIF Prolyl Hydrolase Inhibitors” (J Nat Prod, 2018).
Calls of active or inactive are those of the source. The rule behind the calls is not given here.

Experiments:
[1] = molecular target: T1, Hypoxia-inducible factor prolyl hydroxylase (Homo sapiens, UniProt Q96KS0+Q9NXG6+Q9GZT9+Q9H6Z9); experiment: Inhibition of PHD (unknown origin) expressed in mouse NIH/3T3 cells harboring HRE-driven luciferase gene assessed as transactivation of HIF1alpha after 6 hrs by luciferase reporter gene assay; assay type: cell-based
Procedure, shortened: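 NIH-3T3 mouse cells stably carrying an EPO-HRE luciferase reporter (three HRE copies from the erythropoietin promoter) treated with compounds for 6 h. Cells then washed twice in PBS and lysed in Tris-phosphate pH 7.8 buffer with MgCl2, DTT, Triton X-100 and glycerol for 15 min at room temperature. Luciferase measured in the supernatant after centrifugation.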

[2] = molecular target: T1, Hypoxia-inducible factor prolyl hydroxylase; experiment: Inhibition of PHD (unknown origin) expressed in mouse NIH/3T3 cells harboring HRE-driven luciferase gene assessed as transactivation of HIF1alpha after 6 hrs by luciferase reporter gene assay relative to deferoxamine; assay type: cell-based
Procedure, shortened: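 Mouse NIH-3T3 cells with a stably transfected EPO-HRE luciferase reporter exposed to compounds for 6 h, then washed, lysed and read for luciferase in the cleared lysate. EC50 and intrinsic relative activity (IRA) were calculated relative to 150 μM deferoxamine as reference.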

[3] = molecular target: T1, Hypoxia-inducible factor prolyl hydroxylase; experiment: Inhibition of PHD in HEK293T cells assessed as increase in HIF1alpha expression at 1 to 10 uM after 3 hrs by Western blot analysis; assay type: cell-based
Procedure, shortened: (§1)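 HEK-293T cells treated for 3 h, with DFX (100 μM) as a reference. Cell lysates were made in Tris-HCl pH 7.5/NaCl/glycerol/NP-40 buffer with protease and phosphatase inhibitors. 30 μg protein was run on 10% SDS-PAGE, blotted to PVDF and probed for HIF-1α, PHD1, PHD2 and PHD3. Detection was by HRP secondary and chemiluminescence.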

HEK-293T [4] = experiment: Effect on PHD2 expression in HEK293T cells at 1 to 10 uM after 3 hrs by Western blot analysis; assay type: ADME, cell-based; settings: human; procedure, shortened: as §1
HEK-293T [5] = experiment: Effect on PHD1 expression in HEK293T cells at 1 to 10 uM after 3 hrs by Western blot analysis; assay type: ADME, cell-based; settings: human; procedure, shortened: as §1
HEK-293T [6] = experiment: Effect on PHD3 expression in HEK293T cells at 1 to 10 uM after 3 hrs by Western blot analysis; assay type: ADME, cell-based; settings: human; procedure, shortened: as §1
[7] = molecular target: T1, Hypoxia-inducible factor prolyl hydroxylase; experiment: Inhibition of PHD in HEK293T cells assessed as increase in HIF1alpha expression at 10 uM after 15 to 180 mins by Western blot analysis; assay type: cell-based
Procedure, shortened: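 HEK-293T cells were stimulated over a time course and HIF-1α was followed by Western blot. Lysis was in NP-40 buffer with protease and phosphatase inhibitors. 30 μg protein was resolved on 10% SDS-PAGE, transferred to PVDF, and detected by HRP secondary and chemiluminescence.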

[8] = molecular target: T1, Hypoxia-inducible factor prolyl hydroxylase; experiment: Inhibition of PHD in HEK293T cells assessed as increase in HIF1alpha expression at 10 uM under hypoxic condition by Western blot analysis; assay type: cell-based
Procedure, shortened: (§2)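 HEK-293T cells were treated under hypoxia (1% O2) or normoxia, with or without compound. HIF-1α and PHD levels were read by Western blot: NP-40 lysis, 30 μg protein on 10% SDS-PAGE, PVDF transfer, HRP secondary and chemiluminescence.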

HEK-293T [9] = experiment: Effect on PHD2 expression in HEK293T cells at 10 uM under hypoxic condition by Western blot analysis; assay type: ADME, cell-based; settings: human; procedure, shortened: as §2
HEK-293T [10] = experiment: Effect on PHD2 expression in HEK293T cells at 10 uM under normoxic condition by Western blot analysis; assay type: ADME, cell-based; settings: human; procedure, shortened: as §2
[11] = molecular target: T1, Hypoxia-inducible factor prolyl hydroxylase; experiment: Inhibition of PHD in HEK293T cells assessed as increase in HIF1alpha expression at 10 uM under normoxic condition by Western blot analysis; assay type: cell-based; procedure, shortened: as §2
[12] = molecular target: T1, Hypoxia-inducible factor prolyl hydroxylase; experiment: Inhibition of PHD in HEK293T cells assessed as increase in HIF1alpha expression at 1 to 10 uM after 6 hrs in presence of proteasome inhibitor MG132; assay type: cell-based
Procedure, shortened: (§3)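 HEK-293T cells were treated for 6 h in the presence of the proteasome inhibitor MG132. Hydroxylated HIF-1α and total HIF-1α were determined by immunoblot: 10% SDS-PAGE, PVDF transfer, HRP/chemiluminescence detection.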

[13] = molecular target: T1, Hypoxia-inducible factor prolyl hydroxylase; experiment: Inhibition of PHD in HEK293T cells assessed as reduction in HIF1alpha hydroxylation at 1 to 10 uM after 6 hrs in presence of proteasome inhibitor MG132; assay type: cell-based; procedure, shortened: as §3
[14] = molecular target: T1, Hypoxia-inducible factor prolyl hydroxylase; experiment: Reversible inhibition of PHD (unknown origin) expressed in mouse NIH/3T3 cells harboring HRE-driven luciferase gene assessed as transactivation of HIF1alpha at 5 to 25 uM pretreated for 1 hr followed by compound washout and measured after 6 hrs by luciferase reporter gene assay; assay type: cell-based
Procedure, shortened: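 NIH-3T3-EPO-Luc cells stably carry an EPO-promoter 3×HRE-luciferase reporter. Cells were pretreated 1 h, then washed or not with PBS and incubated 6 h in complete medium. Lysis was in Tris-phosphate pH 7.8/MgCl2/DTT/Triton buffer and luciferase was read in the lysate. Data are fold induction over untreated cells, means ± SD, n = 3, one-way ANOVA with Tukey's test.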

[15] = molecular target: T1, Hypoxia-inducible factor prolyl hydroxylase; experiment: Inhibition of PHD (unknown origin) expressed in mouse NIH/3T3 cells harboring HRE-driven luciferase gene assessed as transactivation of HIF1alpha at 1 to 25 uM after 6 hrs in presence of 50 uM betulinic acid by luciferase reporter gene assay; assay type: cell-based
Procedure, shortened: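 NIH-3T3-EPO-Luc (3×HRE-luciferase) cells were preincubated 30 min with betulinic acid (50 μM), then treated with compound for 6 h. Cells were washed in PBS and lysed in Tris-phosphate pH 7.8 buffer, and luciferase was measured in the lysate. Data are fold induction over untreated cells, means ± SD, n = 3, one-way ANOVA with Tukey's test.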

T1 sequence (Q96KS0 whole entry, looked up): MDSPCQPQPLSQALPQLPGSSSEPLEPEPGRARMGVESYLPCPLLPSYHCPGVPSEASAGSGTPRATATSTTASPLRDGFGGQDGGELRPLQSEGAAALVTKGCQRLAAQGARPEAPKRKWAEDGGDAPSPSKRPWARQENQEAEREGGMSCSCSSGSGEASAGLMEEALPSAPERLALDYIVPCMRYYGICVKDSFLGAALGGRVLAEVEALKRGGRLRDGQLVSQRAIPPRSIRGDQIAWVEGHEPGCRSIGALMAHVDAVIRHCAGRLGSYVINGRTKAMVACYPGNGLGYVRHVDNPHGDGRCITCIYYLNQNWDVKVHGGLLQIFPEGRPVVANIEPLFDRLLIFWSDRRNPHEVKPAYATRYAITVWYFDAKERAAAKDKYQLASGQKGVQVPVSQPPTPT
T1 sequence (Q9GZT9 whole entry, looked up): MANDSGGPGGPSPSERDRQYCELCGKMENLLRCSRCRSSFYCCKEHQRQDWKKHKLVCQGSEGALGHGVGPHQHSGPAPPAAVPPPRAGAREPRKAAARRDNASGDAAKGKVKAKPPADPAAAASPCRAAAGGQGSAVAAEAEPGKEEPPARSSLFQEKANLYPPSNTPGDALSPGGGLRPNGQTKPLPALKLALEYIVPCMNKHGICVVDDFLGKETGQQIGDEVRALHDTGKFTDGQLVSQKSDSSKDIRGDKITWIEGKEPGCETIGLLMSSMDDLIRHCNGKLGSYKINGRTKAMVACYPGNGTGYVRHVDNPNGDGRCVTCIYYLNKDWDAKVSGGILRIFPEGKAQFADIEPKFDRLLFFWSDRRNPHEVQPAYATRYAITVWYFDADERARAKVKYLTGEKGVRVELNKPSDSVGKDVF
T1 sequence (Q9H6Z9 whole entry, looked up): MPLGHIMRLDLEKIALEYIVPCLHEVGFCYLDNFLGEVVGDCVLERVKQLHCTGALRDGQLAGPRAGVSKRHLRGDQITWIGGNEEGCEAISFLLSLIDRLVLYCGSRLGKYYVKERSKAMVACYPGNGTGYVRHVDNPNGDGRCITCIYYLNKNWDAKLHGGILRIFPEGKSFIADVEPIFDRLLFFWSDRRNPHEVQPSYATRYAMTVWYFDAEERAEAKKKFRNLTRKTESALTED
T1 sequence (Q9NXG6 whole entry, looked up): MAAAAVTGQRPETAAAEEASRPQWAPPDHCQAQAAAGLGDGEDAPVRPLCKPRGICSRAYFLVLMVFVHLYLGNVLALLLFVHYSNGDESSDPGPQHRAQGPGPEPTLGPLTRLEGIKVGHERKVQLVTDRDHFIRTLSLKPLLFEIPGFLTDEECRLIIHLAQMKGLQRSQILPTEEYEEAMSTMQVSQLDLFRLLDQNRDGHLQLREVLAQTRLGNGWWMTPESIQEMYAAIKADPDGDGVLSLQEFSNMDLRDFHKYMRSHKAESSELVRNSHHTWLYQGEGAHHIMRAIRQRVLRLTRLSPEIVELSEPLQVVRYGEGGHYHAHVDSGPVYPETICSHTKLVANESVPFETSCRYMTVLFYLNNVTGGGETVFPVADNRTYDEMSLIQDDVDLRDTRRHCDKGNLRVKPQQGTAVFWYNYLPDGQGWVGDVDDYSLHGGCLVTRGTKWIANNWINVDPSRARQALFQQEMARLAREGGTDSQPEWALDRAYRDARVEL

SMILES	EC50 [1]	Intrinsic activity [2]	other results
CC1(C)CC[C@]2(C(=O)NO)CC[C@]3(C)C(=CC[C@@H]4[C@@]5(C)CCC(=O)OC(C)(C)[C@@H]5CC[C@]43C)[C@@H]2C1	5.8 µM	2.2	
C=C(C)[C@@H]1CC[C@]2(C(=O)NO)CC[C@]3(C)C(CC[C@@H]4[C@@]5(C)CC=CC(C)(C)[C@@H]5CC[C@]43C)[C@H]12 (some centres undefined)	3.2 µM	0.48	
C=C(C)[C@@H]1CC[C@]2(C(=O)O)CC[C@]3(C)[C@H](CC[C@@H]4[C@@]5(C)CC[C@H](O)C(C)(C)[C@@H]5CC[C@]43C)[C@@H]12 [BETULINIC ACID]	> 50 µM		
C[C@H]1[C@H](C)CC[C@]2(C(=O)NO)CC[C@]3(C)C(=CC[C@@H]4[C@@]5(C)CC[C@H](O)C(C)(C)[C@@H]5CC[C@]43C)[C@H]12	7.7 µM	0.17	
CC1(C)[C@@H](O)CC[C@]2(C)[C@H]3C(=O)C=C4[C@@H]5C[C@@](C)(C(=O)NO)CC[C@]5(C)CC[C@@]4(C)[C@]3(C)CC[C@@H]12	> 50 µM		
C=C(C)[C@@H]1CC[C@]2(C(=O)NO)CC[C@]3(C)C(CC[C@@H]4[C@@]5(C)Cc6cnoc6C(C)(C)[C@@H]5CC[C@]43C)[C@H]12 (some centres undefined)	2.6 µM	0.55	
CC1(C)CC[C@]2(C(=O)NO)CC[C@]3(C)C(=CC(=O)[C@@H]4[C@@]5(C)CC[C@H](O)C(C)(C)[C@@H]5CC[C@]43C)[C@@H]2C1	11.4 µM	0.15	
C=C(C)[C@@H]1CC[C@]2(C(=O)NO)CC[C@]3(C)C(CC[C@@H]4[C@@]5(C)Cc6cn[nH]c6C(C)(C)[C@@H]5CC[C@]43C)[C@H]12 (some centres undefined)	2.4 µM	0.34	
C=C(C)[C@@H]1CC[C@]2(C)[C@H](CC=C3[C@@H]4CC(C)(C)CC[C@]4(C(=O)OC)CC[C@]32C)[C@@]1(C)CCC(=O)NO	7.5 µM	1.19	
CC1(C)CC[C@]2(C(=O)O)CC[C@]3(C)C(=CC[C@@H]4[C@@]5(C)CC[C@H](O)C(C)(C)[C@@H]5CC[C@]43C)[C@@H]2C1 [OLEANOLIC_ACID]	> 50 µM		
CC1(C)CC[C@]2(C(=O)O)CC[C@]3(C)C(=CC[C@@H]4[C@@]5(C)C[C@@H](O)[C@H](O)C(C)(C)[C@@H]5CC[C@]43C)[C@@H]2C1 [MASLINIC ACID]	> 50 µM		
CC1(C)CCC2(C(=O)NO)CC[C@]3(C)C(=CC[C@@H]4[C@@]5(C)CC/C(=N\O)C(C)(C)[C@@H]5CC[C@]43C)[C@@H]2C1 (single isomer, unassigned)	3.8 µM	0.43	
CC1(C)CCC2(C(=O)NO)CC[C@]3(C)C(=CC[C@@H]4[C@@]5(C)CC[C@H](O)C(C)(C)[C@@H]5CC[C@]43C)[C@@H]2C1 (single isomer, unassigned)	16.4 µM	0.39	
C=C(C)[C@@H]1CC[C@]2(C(=O)O)CC[C@]3(C)C(CC[C@@H]4[C@@]5(C)CC[C@H](OC(=O)CC(C)(C)C(=O)O)C(C)(C)[C@@H]5CC[C@]43C)[C@H]12 (some centres undefined)	> 50 µM		
C=C(C)[C@@H]1CC[C@]2(C(=O)NO)CC[C@]3(C)C(CC[C@@H]4[C@@]5(C)CC[C@H](O)C(C)(C)[C@@H]5CC[C@]43C)[C@@H]12 (some centres undefined)	4.8 µM	0.36	inhibition [3]: Active; Activity (HEK-293T [4]): Non-Toxic; Activity (HEK-293T [5]): Non-Toxic; Activity (HEK-293T [6]): Non-Toxic; inhibition [7]: Active; inhibition [8]: Active; Activity (HEK-293T [9]): Non-Toxic; Activity (HEK-293T [10]): Non-Toxic; inhibition [11]: Active; inhibition [12]: Active; inhibition [13]: Active; inhibition [14]: Active; inhibition [15]: inactive
C[C@H]1[C@H](C)CC[C@]2(C(=O)NO)CC[C@]3(C)C(=CC[C@@H]4[C@@]5(C)CC/C(=N\O)C(C)(C)[C@@H]5CC[C@]43C)[C@H]12	8.9 µM	0.1	
C[C@H]1[C@H](C)CC[C@]2(C(=O)O)CC[C@]3(C)C(=CC[C@@H]4[C@@]5(C)CC[C@H](O)C(C)(C)[C@@H]5CC[C@]43C)[C@H]12 [URSOLIC ACID]	> 50 µM		
CC1(C)[C@@H](O)CC[C@]2(C)[C@H]3C(=O)C=C4[C@@H]5C[C@@](C)(C(=O)O)CC[C@]5(C)CC[C@@]4(C)[C@]3(C)CC[C@@H]12 [ENOXOLONE]	> 50 µM		
CC1(C)CC[C@]2(C(=O)NO)CC[C@]3(C)C(=CC[C@@H]4[C@@]5(C)C[C@@H](O)[C@H](O)C(C)(C)[C@@H]5CC[C@]43C)[C@@H]2C1	7.1 µM	0.1	
CC1(C)CCC2(C(=O)NO)CC[C@]3(C)C(=CC[C@@H]4[C@@]5(C)CC=CC(C)(C)[C@@H]5CC[C@]43C)[C@@H]2C1 (single isomer, unassigned)	5 µM	0.16	
CC1(C)CCC2(C(=O)O)CC[C@]3(C)C(=CC(=O)[C@@H]4[C@@]5(C)CC[C@H](O)C(C)(C)[C@@H]5CC[C@]43C)[C@@H]2C1 (single isomer, unassigned)	> 50 µM		
C=C(C)[C@@H]1CC[C@]2(C(=O)NO)CC[C@]3(C)C(CC[C@@H]4[C@@]5(C)CC/C(=N\O)C(C)(C)[C@@H]5CC[C@]43C)[C@@H]12 (some centres undefined)	6.8 µM	0.31	
